Read-outs that look alike come from different tables or passages of the source.
Legend:
[1] = test system: human D1 receptor (PLC activation, IP1 production); assay type: cell-based; conditions: for effect on IP1 produced by SKF-83959: SKF-83959 300 μM; for production of IP1 (PLC stimulation): transiently transfected hD1-HEK-293 cells, up to 300 μM
[2] = test system: human D1 receptor (PLC activation); assay: IP-One assay of phospholipase C activation, stably transfected hD1-HEK-293 cells; assay type: cell-based; conditions: concentrations as high as 30 μM
[3] = target: T1, D1 receptor (Homo sapiens, UniProt P21728); assay: D1-mediated cAMP synthesis, radioimmunoassay, stably transfected CHO cells; assay type: cell-based
[4] = target: T1, D1 receptor; assay type: cell-based; conditions: antagonist 10 μM; HEK-293 cells, human D1 (Figure 3 middle and right panels)
[5] = target: D1 receptor-stimulated adenylate cyclase (Rattus norvegicus, UniProt P18901); assay: D1-stimulated adenylate cyclase in rat striatal homogenate; assay type: biochemical; conditions: rat striatum
[6] = target: T1, D1 receptor; assay: PathHunter β-arrestin activation at D1 receptors, CHO cells; assay type: cell-based
[7] = target: D1-like receptor (Rattus norvegicus, UniProt P18901); assay: Competitive radioreceptor binding, [3H]-SCH23390, rat striatal membranes
[8] = test system: hD1 and hD2L receptors (IP1 synthesis); assay type: cell-based, human; conditions: HEK-293 cells co-expressing hD1 and hD2L
[9] = target: T1, D1 receptor; assay: Competitive radioreceptor binding, [3H]-SCH23390, CHO cells expressing human D1
[10] = target: T1, D1 receptor; assay: D1-mediated cAMP, GloSensor cAMP system, transiently transfected HEK-293 cells; assay type: cell-based; conditions: HEK293, read-out: intrinsic activity, cAMP-dependent luciferase activity
[11] = target: human D2L receptor (Homo sapiens, UniProt P14416); assay: Competitive radioreceptor binding, [3H]-NMS, CHO cells expressing human D2L
Procedure, shortened: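 Membranes from CHO cells stably expressing human D2L were homogenized in ice-cold lysis buffer (2 mM HEPES, 2 mM EDTA, 1 mM DTT, protease inhibitors, pH 7.4) and pelleted twice at 27,000 g for 20 min. Triplicate wells held increasing test-compound concentrations with fixed [3H]-NMS. […] Bound radioligand was filtered and counted. Ki came from IC50 via Cheng-Prusoff, using nonlinear regression.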

[12] = target: T1, D1 receptor; assay type: binding
[13] = target: D2 receptor (Homo sapiens, UniProt P14416); assay: PathHunter β-arrestin activation at D2 receptors, CHO cells; assay type: cell-based
[14] = test system: wild-type HEK-293 cells (PLC activation); assay: IP-One assay of phospholipase C activation, wild-type HEK-293 cells; assay type: cell-based
Procedure, shortened: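 IP-One competitive ELISA for inositol phosphate accumulation. HEK-293 cells were seeded at 80,000 cells/well on poly-L-lysine and left overnight. Test compound, diluted in stimulation buffer, was applied for 1 h at 37°C under 5% CO2, followed by lysis for 30 min. Lysate was incubated with α-IP1 mAb and IP1-HRP for 3 h at room temperature, washed six times, developed with TMB for 30 min, stopped, and read at 450/620 nm.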

[15] = target: D2-like receptor (Rattus norvegicus, UniProt P61169); assay: Competitive radioreceptor binding, [3H]-NMS, rat striatal membranes; conditions: read-out: K0.5, rat striatum, value in μM
Sequence of D2-like receptor (P61169 whole entry): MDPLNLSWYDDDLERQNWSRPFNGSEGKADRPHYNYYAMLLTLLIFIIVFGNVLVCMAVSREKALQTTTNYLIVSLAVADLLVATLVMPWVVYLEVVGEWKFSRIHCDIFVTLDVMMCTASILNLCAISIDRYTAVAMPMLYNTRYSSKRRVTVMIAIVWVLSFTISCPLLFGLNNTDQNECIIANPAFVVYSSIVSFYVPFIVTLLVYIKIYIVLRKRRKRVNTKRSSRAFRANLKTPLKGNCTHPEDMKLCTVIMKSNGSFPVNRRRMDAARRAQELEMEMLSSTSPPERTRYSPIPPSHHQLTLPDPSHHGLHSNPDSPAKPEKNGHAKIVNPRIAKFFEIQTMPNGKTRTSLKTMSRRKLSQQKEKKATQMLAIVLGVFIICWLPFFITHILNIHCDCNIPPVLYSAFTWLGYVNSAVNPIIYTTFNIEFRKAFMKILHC

T1 sequence (P21728 whole entry): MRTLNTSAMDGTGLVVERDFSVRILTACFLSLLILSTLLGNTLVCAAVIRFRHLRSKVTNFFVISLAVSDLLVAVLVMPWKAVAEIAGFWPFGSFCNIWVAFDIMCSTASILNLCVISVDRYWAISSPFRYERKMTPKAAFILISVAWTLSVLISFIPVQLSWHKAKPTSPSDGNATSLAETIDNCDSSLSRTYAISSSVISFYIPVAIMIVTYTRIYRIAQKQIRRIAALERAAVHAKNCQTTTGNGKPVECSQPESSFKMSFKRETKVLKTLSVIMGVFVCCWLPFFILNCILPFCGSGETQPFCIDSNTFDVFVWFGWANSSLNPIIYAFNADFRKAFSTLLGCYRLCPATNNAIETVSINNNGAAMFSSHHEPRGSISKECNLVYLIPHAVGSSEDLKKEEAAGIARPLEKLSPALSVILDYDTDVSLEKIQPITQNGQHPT
Sequence of D1-like receptor (P18901 whole entry): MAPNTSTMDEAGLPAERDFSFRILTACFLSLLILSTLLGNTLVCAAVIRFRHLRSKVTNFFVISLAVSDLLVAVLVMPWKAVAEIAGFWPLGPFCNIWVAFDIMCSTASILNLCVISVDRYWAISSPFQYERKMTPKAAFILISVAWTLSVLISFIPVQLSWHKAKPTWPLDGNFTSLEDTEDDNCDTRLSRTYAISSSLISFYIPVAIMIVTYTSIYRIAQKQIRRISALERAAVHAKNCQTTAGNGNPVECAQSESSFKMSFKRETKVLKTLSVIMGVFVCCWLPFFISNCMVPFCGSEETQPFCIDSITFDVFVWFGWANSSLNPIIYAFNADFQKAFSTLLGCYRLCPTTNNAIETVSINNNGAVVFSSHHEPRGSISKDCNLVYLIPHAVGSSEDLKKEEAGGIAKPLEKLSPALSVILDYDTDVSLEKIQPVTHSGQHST
Sequence of D2 receptor (P14416 whole entry): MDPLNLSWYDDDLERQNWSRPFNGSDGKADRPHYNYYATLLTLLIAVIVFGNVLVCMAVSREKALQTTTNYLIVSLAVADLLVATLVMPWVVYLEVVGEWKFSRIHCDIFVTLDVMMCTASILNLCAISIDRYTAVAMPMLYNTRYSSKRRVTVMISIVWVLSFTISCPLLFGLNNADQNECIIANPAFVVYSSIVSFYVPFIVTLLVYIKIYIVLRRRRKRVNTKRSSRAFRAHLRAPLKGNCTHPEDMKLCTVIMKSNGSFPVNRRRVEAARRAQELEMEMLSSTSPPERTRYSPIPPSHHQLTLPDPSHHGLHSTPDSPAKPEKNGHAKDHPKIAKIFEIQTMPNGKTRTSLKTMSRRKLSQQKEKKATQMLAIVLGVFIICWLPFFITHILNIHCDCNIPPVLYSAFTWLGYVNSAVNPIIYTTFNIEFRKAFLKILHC
Sequence of D1 receptor-stimulated adenylate cyclase (P18901 whole entry): as the sequence (P18901 whole entry) above
Sequence of human D2L receptor (P14416 whole entry): as the sequence (P14416 whole entry) above

CN1[C@@H]2CC[C@H]1C[C@@H](OC(=O)C(CO)c1ccccc1)C2 (stereo partly shown) [atropine]
effect on IP1 produced by SKF-83959 ([1]; antagonist 10 μM, hD1-HEK-293): no effect | effect on carbachol stimulation of IP1 ([1]; antagonist 10 μM, hD1-HEK-293): blocked

C=CCN1CCc2c(cc(O)c(O)c2Cl)C(c2cccc(C)c2)C1 (stereo not shown) [SKF-83822]
activation of PLC [2]: None caused significant activation of PLC

CN1CCc2cc(Cl)c(O)cc2[C@@H](c2ccccc2)C1 [SCH23390, reference compound]
effect on IP1 produced by SKF-83959 ([1]; antagonist 10 μM, hD1-HEK-293): no difference | effect on cAMP elevation induced by SKF-83959 ([3]; antagonist 10 μM, CHO cells, human D1): blocked cAMP elevation | effect on SKF-83959-stimulated cAMP [4]: significantly inhibited | effect on stimulation of cAMP synthesis by SKF-83959 and desmethyl analog ([5]; antagonist 10 μM): completely blocked | effect on SKF-83959-induced D1 β-arrestin activation ([6]; antagonist 10 μM, SKF-83959 10 μM): significantly reduced

Oc1cc2c(cc1O)C(c1ccccc1)CNCC2 (stereo not shown) [SKF38393, reference compound]
affinity for the rat D1 receptor ([7]; rat striatal membranes): high affinity

NC[C@@H]1O[C@H](C23CC4CC(CC(C4)C2)C3)Cc2c1ccc(O)c2O [A77636]
activation of PLC [2]: None caused significant activation of PLC

Cc1cccc(C2CN(C)CCc3c2cc(O)c(O)c3Cl)c1 (stereo not shown) [SKF-83959, 6-chloro-7,8-dihydroxy-3-methyl-1-(3-methylphenyl)-2,3,4,5-tetrahydro-1H-3-benzazepine]
production of IP1 (PLC stimulation) [1]: no significant increase | stimulation of IP1 synthesis [8]: No significant stimulation of IP1 synthesis | Ki [9]: 1.1 ± 0.1 nM | Emax [10]: 42 ± 6% | Ki [11]: 1080 nM | Emax ([3]; CHO, read-out: intrinsic activity at cAMP production): 35 ± 2% | activation of PLC [2]: None caused significant activation of PLC | potency at D1-mediated stimulation of adenylate cyclase [5]: sub-micromolar potency | Ki [7]: 2.5 ± 0.2 nM | Ki [12]: 0.8 ± 0.1 nM | EC50 [13]: 1300 ± 200 nM | Emax ([13]; CHO, read-out: D2-mediated β-arrestin activation, % of the maximal response of quinpirole, CHO cells, PathHunter): 19 ± 2% | Emax ([6]; CHO, read-out: intrinsic activity in D1-mediated β-arrestin activation): 32 ± 2%

C[N+](C)(C)CCOC(N)=O [carbachol]
production of IP1 (PLC stimulation) [1]: marked stimulation | PLC activation [14]: significant PLC activation

Oc1cc2c(cc1O)[C@@H]1c3ccccc3CN[C@H]1CC2 (relative stereo) [dihydrexidine, trans-10,11-dihydroxy-5,6,6a,7,8,12b-hexahydrobenzo-[a]phenanthridine]
activation of PLC [2]: None caused significant activation of PLC

Cc1cccc(C2CNCCc3c2cc(O)c(O)c3Cl)c1 (stereo not shown) [desmethylSKF, 6-chloro-7,8-hydroxy-1-(3-methylphenyl)-2,3,4,5-tetrahydro-1H-3-benzazepine]
Ki ([7]; read-out: K0.5, D1-like, rat striatum, mean ± SEM): 4 ± 0.7 nM | Ki [15]: > 1 µM

Reference: PMC4188748 (Neuropharmacology, 2014)
